Source: ChEMBL document CHEMBL3758106, “Antitumor Activity of Americanin A Isolated from the Seeds of Phytolacca americana by Regulating the ATM/ATR Signaling Pathway and the Skp2-p27 Axis in Human Colon Cancer Cells” (J Nat Prod, 2015)
pIC50: −log10 of the molar value. Active and inactive are the calls of the source. The calls are words filed in the database; no cut-off is given here.

Tests used:
[1] = Upregulation of phosphorylated H2A.X expression at Ser139 in human HCT116 cells at 7.5 to 30 uM after 24 hrs by Western blot analysis; assay type: functional, cell-based; details: HCT-116
[2] = system: HCT-116; experiment: Induction of cell cycle arrest in human HCT116 cells assessed as accumulation at G2/M phase at 15 uM after 24 hrs by propidium iodide staining-based flow cytometric analysis in presence of RNase A (reference value: 20.6%); assay type: functional
[3] = system: HCT-116; experiment: Induction of cell cycle arrest in human HCT116 cells assessed as accumulation at G2/M phase at 7.5 uM after 24 hrs by propidium iodide staining-based flow cytometric analysis in presence of RNase A (reference value: 20.6%); assay type: functional
[4] = system: HCT-116; experiment: Induction of apoptosis in human HCT116 cells assessed as dead cells at 30 uM after 48 hrs by annexin V-FITC/propidium iodide staining-based flow cytometric analysis (reference value: 4.2%); assay type: functional
[5] = system: Mus musculus; experiment: Upregulation of p27 in human HCT116 cells xenografted in nude mouse at 5 to 10 mg/kg, ip administered 3 times per week measured on day 41 by Western blot analysis; assay type: functional, organism-based; details: HCT-116
Outline: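 HCT116 xenografts in nude mice dosed ip at 5 or 10 mg/kg three times weekly to day 41. Portions of the excised frozen tumors were thawed on ice, homogenized in complete lysis buffer, protein quantified by Bradford, and p21, p27 and Skp2 assessed by Western blot with β-actin as internal control.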

[6] = system: HCT-116; experiment: Induction of cell cycle arrest in human HCT116 cells assessed as accumulation at G0/G1 phase at 30 uM after 24 hrs by propidium iodide staining-based flow cytometric analysis in presence of RNase A (reference value: 64.6%); assay type: functional
[7] = system: HCT-116; experiment: Induction of reactive oxygen species in human HCT116 cells after 48 hrs by DCFH-DA staining-based flow cytometric analysis; assay type: functional, cell-based
Outline: (§1)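 HCT116 cells seeded overnight, then exposed to test compounds, alone or with NAC, for 48 h in complete medium. Loaded with 20 μM DCFH-DA for 30 min; intracellular ROS in 20 000 cells per group read by flow cytometry as histograms.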

[8] = system: HCT-116; experiment: Induction of reactive oxygen species in human HCT116 cells at 15 uM after 48 hrs by DCFH-DA staining-based flow cytometric analysis (reference value: 5.1%); assay type: functional; outline: as §1
[9] = system: HCT-116; experiment: Induction of morphological change in human HCT116 cells assessed as appearance of rounded cells at 30 uM after 24 to 48 hrs by phase contrast microscopic analysis; assay type: functional, cell-based
Outline: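 HCT116 cells incubated with compound for 24 h, then viewed and photographed under phase-contrast microscopy; also examined at 48 h.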

[10] = Decrease in Skp1 expression in human HCT116 cells at 7.5 to 30 uM after 24 hrs by western blot analysis; assay type: functional, cell-based; details: HCT-116
Outline: (§2)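 HCT116 cells exposed 24 h in complete medium; lysed in RIPA buffer (pH 8.0), protein by BCA, equal loads run on 8–13% SDS-PAGE, PVDF transfer, blocked in 5% BSA/TBST, primary antibodies overnight at 4 °C, HRP secondaries 2 h RT, ECL detection; β-actin as loading control.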

[11] = Upregulation of p53 expression in human HCT116 cells at 7.5 to 30 uM after 24 hrs by Western blot analysis; assay type: functional, cell-based; details: HCT-116
[12] = system: HCT-116; experiment: Induction of apoptosis in human HCT116 cells assessed as decrease in Bcl2 expression at 7.5 to 30 uM after 48 hrs by Western blot analysis; assay type: functional, cell-based
Outline: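 HCT116 cells exposed 48 h; Western blot of RIPA lysates (BCA quantification, SDS-PAGE, PVDF, overnight primary antibodies at 4 °C, HRP secondary, ECL).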

[13] = system: HCT-116; experiment: Induction of cell cycle arrest in human HCT116 cells assessed as accumulation at sub-G1 phase after 24 hrs by propidium iodide staining-based flow cytometric analysis in presence of RNase; assay type: functional
[14] = Decrease in SCF E3 expression in human HCT116 cells at 7.5 to 30 uM after 24 hrs by western blot analysis; assay type: functional, cell-based; details: HCT-116; outline: as §2
[15] = system: Mus musculus; experiment: Upregulation of p27 in human HCT116 cells xenografted in nude mouse at 5 to 10 mg/kg, ip administered 3 times per week measured on day 41 by H and E staining-based phase contrast microscopic analysis; assay type: functional, organism-based; details: HCT-116
Outline: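 Tumors excised from the xenograft study (ip 5 or 10 mg/kg three times weekly, day 41) were formalin-fixed and paraffin-embedded. Sections were probed with antibody, detected by LSAB/HRP, counterstained with H&E and photographed under an inverted phase-contrast microscope.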

[16] = system: HCT-116; experiment: Induction of cell cycle arrest in human HCT116 cells assessed as accumulation at S phase at 7.5 uM after 48 hrs by propidium iodide staining-based flow cytometric analysis in presence of RNase A (reference value: 16.2%); assay type: functional
[17] = Antiproliferative activity against human HCT15 cells after 24 to 72 hrs by SRB assay; assay type: functional, cell-based; details: HCT-15
Outline: (§3)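 Cells grown in 96-well plates (RPMI 1640; MRC-5 in MEM, 10% FBS, antibiotics) with compound […]; fixed in 10% TCA 30 min at 4 °C, stained 0.4% SRB in 1% acetic acid 1 h, dye dissolved in 10 mM Tris pH 10.0, A515 read; viability as % of solvent control, IC50 by nonlinear regression; mean of three independent experiments.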

[18] = system: A549; experiment: Antiproliferative activity against human A549 cells after 24 to 72 hrs by SRB assay; assay type: functional, cell-based; outline: as §3
[19] = system: HCT-116; experiment: Induction of apoptosis in human HCT116 cells assessed as viable cells at 30 uM after 48 hrs by annexin V-FITC/propidium iodide staining-based flow cytometric analysis (reference value: 91.2%); assay type: functional; details: HCT-116, 48 h, read-out: Activity
[20] = system: K562; experiment: Antiproliferative activity against human K562 cells after 24 to 72 hrs by SRB assay; assay type: functional, cell-based; outline: as §3
[21] = system: HCT-116; experiment: Induction of cell cycle arrest in human HCT116 cells assessed as accumulation at G0/G1 phase at 30 uM after 48 hrs by propidium iodide staining-based flow cytometric analysis in presence of RNase A (reference value: 54.3%); assay type: functional
[22] = system: HCT-116; experiment: Increase in p21 expression in human HCT116 cells after 24 hrs by western blot analysis; assay type: functional, cell-based; outline: as §2
[23] = molecular target: Serine-protein kinase ATM/ATR (Homo sapiens) (UniProt Q13315+Q13535); experiment: Activation of ATM/ATR in human HCT116 cells assessed as downregulation of cdc25C level after 24 hrs by Western blot analysis; assay type: cell-based; details: HCT-116; outline: as §2
[24] = system: HCT-116; experiment: Induction of apoptosis in human HCT116 cells assessed as early apoptotic cells at 30 uM after 48 hrs by annexin V-FITC/propidium iodide staining-based flow cytometric analysis (reference value: 1.6%); assay type: functional
[25] = system: HCT-116; experiment: Induction of cell cycle arrest in human HCT116 cells assessed as accumulation at G2/M phase at 30 uM after 24 hrs by propidium iodide staining-based flow cytometric analysis in presence of RNase A (reference value: 20.6%); assay type: functional
[26] = system: HCT-116; experiment: Induction of apoptosis in human HCT116 cells assessed as late apoptotic cells at 30 uM after 48 hrs by annexin V-FITC/propidium iodide staining-based flow cytometric analysis (reference value: 7.2%); assay type: functional

## O=C/C=C/c1ccc2c(c1)O[C@@H](CO)[C@H](c1ccc(O)c(O)c1)O2 [AMERICANIN A]
[1]
  Activity: Active
[2]
  Activity: 31.8%
[3]
  Activity: 27.5%
[4]
  Activity: 5.1%
[5]
  Activity: Active
[6]
  Activity: 39%
[7]
  Activity: Dose-dependent effect
[8]
  Activity: 7.9%
[9]
  Activity: Active
[10]
  Activity: Active
[11]
  Activity: Active
[12]
  Activity: Active
[13]
  Activity: Dose-dependent effect
[14]
  Activity: Active
[15]
  Activity: Active
[16]
  Activity: 13.5%
[17]
  pIC50: 4.90
[18]
  pIC50: 4.41
[19]
  viability at 30 µM: 30.6%
[20]
  pIC50: 4.89
[21]
  Activity: 16.4%
[22]
  Activity: Dose-dependent effect
[23]
  Activity: Dose-dependent effect
[24]
  Activity: 32.8%
[25]
  Activity: 38.9%
[26]
  Activity: 36.5%
